Assay outcomes from PubChem BioAssay.
hERG protect: hERG (human) protection from proarrhythmic block; activation (rescue from dofetilide block), less the hit threshold, % at 10 µM; Q12809; actives 0.51% (n = 310,000); CHO-hERG, FluxOR thallium flux, dofetilide IC70 present;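 active = activation above the mean of controls blocked by dofetilide plus 5 SD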;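 also: thallium influx through hERG after potassium depolarization seen as dye fluorescence rise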
KCNQ1 act: human KCNQ1 channel potentiation or activation. CHO-K1 KCNQ1, thallium flux FluxOR fluorescence; hits give high values. B-score at 10 µM. actives 0.35% (n = 310,000);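 active = fluorescence ratio B-score, a plate-corrected score, at least three library SD, with initial intensity B-score within 5 SD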
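Medium – assay buffer, equal DMSO in all wells · Material – CHO-K1 cell line with stable KCNQ1 potassium channel expression · Signal – kinetic FluxOR thallium fluorescence, 10-s 1-Hz baseline, 110-s post-stimulus read · Compound – single concentration per compound, DMSO matched to controls · Schedule – 37 °C overnight plating, 90-min dark dye load, 20-min compound pretreatment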
Kir21 inh: blocks the mouse Kir2.1 inward-rectifier potassium channel; P35561; HEK293-Kir2.1, FluxOR thallium flux fluorescence; hits give low values; B-score at 10 µM; actives 0.85% (n = 310,000); AID 1672;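 active = fluorescence ratio B-score at or below minus 3 SD of library scores, with starting-brightness B-score within 2 SD, cut at about -4.2 in these data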;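 also: channel flux triggered by added potassium and thallium sulfate stimulus; B-score of peak minus minimum fluorescence over baseline after thallium stimulus; more negative B-score means stronger Kir2.1 block with less thallium influx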
Target sequence (P35561 whole entry, looked up): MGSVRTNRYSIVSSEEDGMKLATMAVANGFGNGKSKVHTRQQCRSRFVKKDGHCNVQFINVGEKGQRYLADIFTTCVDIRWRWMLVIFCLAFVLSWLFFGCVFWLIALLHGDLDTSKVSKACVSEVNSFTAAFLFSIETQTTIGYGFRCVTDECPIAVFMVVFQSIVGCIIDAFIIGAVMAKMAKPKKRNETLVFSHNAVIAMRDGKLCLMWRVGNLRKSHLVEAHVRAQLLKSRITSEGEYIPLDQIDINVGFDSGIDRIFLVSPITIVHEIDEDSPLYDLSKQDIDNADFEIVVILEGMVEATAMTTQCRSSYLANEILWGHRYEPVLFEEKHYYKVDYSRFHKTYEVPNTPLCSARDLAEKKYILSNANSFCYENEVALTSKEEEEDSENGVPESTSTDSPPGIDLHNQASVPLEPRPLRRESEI
KCNQ1 inh: blocks the human KCNQ1 potassium channel. CHO-K1 KCNQ1, FluxOR thallium flux fluorescence; hits give high values. B-score at 10 µM. actives 1.3% (n = 310,000). AID 2642;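 active = compounds whose thallium flux B-score, printed positive for inhibition, exceeds three library SD while starting fluorescence stays within three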;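 also: channel opened by potassium depolarization with thallium stimulus after 20 min compound exposure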
KCNK3 inh: human KCNK3 channel inhibition, primary screen | O14649 | CHO-KCNK3 thallium flux, FluxOR fluorescence; hits give low values | B-score at 10 µM | actives 0.84% (n = 340,000) | AID 602410;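 active = B-score under library mean minus 4 SD, starting fluorescence ratio at most library mean plus 5 SD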;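 also: more negative B-score means stronger inhibition of thallium flux through KCNK3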
KCNK9 block: inhibitors of human KCNK9 two-pore domain potassium channel | Q9NPC2 | HEK293 KCNK9, FluxOR thallium flux fluorescence; hits give low values | B-score at 10 µM | actives 1.2% (n = 310,000);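 active = ratio B-score over 3 SD below the library mean, with starting fluorescence within 5 SD of its mean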;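 also: negative B-score means less thallium flux so channel inhibition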
Hits are given with their value; 0 = inactive; - = not tested or not shown. Rows were chosen to be rich in hits. Some 3.8% of all compounds tested hit in one or more screens of this group.

SMILES	hERG protect	KCNQ1 act	Kir21 inh	KCNQ1 inh	KCNK3 inh	KCNK9 block
COC(=O)c1ccnc(/C=N/O)c1	6.2	0	0	0	0	0
COc1cccc(-c2nn(-c3ccccc3)cc2C(=O)O)c1	0	0	0	0	0	0
O=C1OCCC1Sc1nc2ccccc2c(=O)n1Cc1ccc(F)cc1 (configuration not stated)	9.9	11	0	0	0	0
CCC(=O)c1cn(CC(=O)Nc2ccc(OC)cc2)c2ccccc12	0	0	0	0	0	0
Cc1ccc(S(=O)(=O)/N=C2/NC(=O)/C(=C\c3cc(Br)cc(Br)c3O)S2)cc1	0	0	0	7	0	0
CC(NC(=S)Nc1ccc(F)cc1)c1ccccc1 (configuration not stated)	0	0	0	0	0	0
S=c1[nH]c(-c2ccc(Cl)cc2)cs1	87	17	0	0	0	0
CC(NC(=O)Nc1cccc([N+](=O)[O-])c1)(C(F)(F)F)C(F)(F)F	0	0	0	12	0	0
CCCC1CCC(c2ccc(C(N)=O)cc2)CC1 (configuration not stated)	0	0	0	0	0	0
CCN1C[C@@H]2[C@@H]3C(=O)N(Cc4ccccc4)C(=O)[C@@H]3[C@](C)(C1=O)N2C(=O)c1ccc(Br)cc1	-	-	-	-	0	-
CCCCc1n[nH]c(=S)n1Cc1ccc(Cl)cc1	0	0	0	0	0	-10
c1ccc(-c2nnsc2-c2ccccc2)cc1	0	0	0	0	0	0
c1ccc2c(c1)nc(N1CCCCC1)c1ccccc12	0	0	0	0	0	0
Cc1ccc(S(=O)(=O)NCCC(=O)NC2CC2)cc1	0	0	0	0	0	0
CCC1C/C(=C\c2cc(OC)c(OC)cc2OC)C(=O)/C(=C/c2cc(OC)c(OC)cc2OC)C1 (configuration not stated)	0	0	0	7	-11	0
CC(=O)N(C1=C(N)C(=O)c2ccccc2C1=O)C(C)C	6.3	0	0	0	0	0
COc1cccc(N2CCN(C(=O)c3ccccc3SCC(=O)NCc3ccco3)CC2)c1	-	-	-	-	0	-
O=C(/C=C/c1c(F)cccc1Cl)N1CCc2ccccc2C1	0	0	0	0	0	0
CC(=O)NC(NC(=S)N1CCCCCC1)C(Cl)(Cl)Cl (configuration not stated)	0	0	0	0	0	0
O=C(N/N=C/c1ccc([N+](=O)[O-])o1)c1cn(-c2ccccc2)nc1-c1ccc(Cl)cc1	8.3	0	0	0	0	0
CC1(C)CC(=O)C=C(c2cccc3c2oc2ccccc23)C1	0	0	0	6	0	0
O=C(Cc1cccc(F)c1F)NC1CCCN(Cc2ccc(Cl)cc2)C1 (configuration not stated)	0	0	0	0	0	0
CCC/C=C(\CCC)C(NC(=O)c1ccc(C(F)(F)F)cc1)c1ccccc1 (configuration not stated)	0	0	0	6	-	0
CCOC(=O)c1nn(C23CC4CC(CC(C4)C2)C3)c2c1C(=O)N(c1ccc(C)cc1)C2=O	0	0	0	0	0	0
CCOC(=O)C1=C(Cn2cnc3ccccc32)NC(=O)NC1c1cc(C)ccc1C (configuration not stated)	13.1	0	0	0	0	0
COc1ccc(NC(=O)C2(c3ccccc3)CCCC2)cc1	0	0	0	0	0	0
O=C(NC(Cc1ccccc1)C(=O)O)/C(=C/c1ccco1)NC(=O)c1cccc([N+](=O)[O-])c1 (configuration not stated)	52.5	0	0	0	0	0
CCc1ccc(/C=C/C(=O)C2C(=O)c3ccccc3C2=O)cc1	27.6	28	0	0	0	0
NC(=O)CSc1nc2ccccc2c(=O)n1Cc1ccco1	0	0	0	0	0	0
O=C(NNC(=S)Nc1cccc(Cl)c1)c1ccccc1OC(F)F	0	0	0	9	0	0
